Consider three compounds from PMC4682886 (ChemMedChem, 2015).

≈ marks a conversion by molar mass, not a printed value. Read-outs that look alike come from different tables or passages of the source.

The conditions of series [1]: in the presence of fluconazole; lowest value; ref [45]; cited from earlier work.
Series [2] deals with resistant clinical isolates of C. albicans. Further details: unit not given beside the values. Particulars: ref [69], cited from earlier work.
Series [3] has as its target C. albicans sterol α-demethylase (a.k.a. Erg11 or CYP51). The note with it: ref [71],[72]; cited from earlier work.
For series [4], the system named is resistant clinical isolates of C. albicans. Format: cell-based. The note with it: for Growth (OD600) +Fluc: fluconazole 64 μg/mL alone; for Growth (OD600) +Fluc / Growth (OD600) +Cpd 31 +Fluc: 16 h in SC at 30°C; for Growth (OD600) +Cpd 31 +Fluc: compound 31 3 μM + fluconazole 64 μg/mL.
Series [5] concerns C. albicans strain HLY4123 and fluconazole-resistant clinical isolates 26 and 45. The series is described as follows: microbe, parasite or virus in culture. Format: cell-based. Particulars: for MIC90: Candida albicans; for MICcpd (MIC90): compound 31 alone; for FICI: compound 31 and fluconazole; for MICcpd(+Flc) (MIC90): compound 31 in combination with fluconazole.
Series [6] has as its system NIH 3T3 cells. The series is described as follows: Cytotoxicity against NIH 3T3 cells. Format: cell-based. Particulars: concentrations up to 1.5 mM, listed as Synazo-1. In short, it runs like this: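 Test compound applied to NIH 3T3 cells at concentrations up to 1.5 mM. Values are arithmetic means ± SD of three independent experiments.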
The test system of series [7] is C. albicans susceptible strain HLY4123. In words: Dose-response curves of test compounds against C. albicans with fluconazole. Format: cell-based. Particulars: strain HLY4123, in the presence of fluconazole (0.25 μg/mL); mean ± SD of three independent experiments.

In general, MIC refers to the least concentration at which growth counts as inhibited. `CN[C@H]1CC[C@@H](c2ccc(Cl)c(Cl)c2)c2ccccc21` [sertraline]: the MIC in series [1] was at least 0.5 µg/mL.
In general, Ki refers to the dissociation constant of the complex between target and ligand, obtained from inhibition or displacement. As for `OC(Cn1cncn1)(Cn1cncn1)c1ccc(F)cc1F` [Fluconazole, fluconazole, reference compound], the MICFlc in series [2] (isolate 17) is on record as 32; in series [2] (isolate 23), 32; in series [2] (isolate 26), 32; in series [2] (isolate 33), 64; in series [2] (isolate 36), 64; in series [2] (isolate 45), 128. Further, in series [3], the Ki was 30 nM. The “Growth (OD600) +Fluc” value in series [4] (isolate 17) is on record as 3.96 OD600; in series [4] (isolate 23) it was 6.77 OD600; in series [4] (isolate 26), 6.44 OD600; in series [4] (isolate 33), 7.38 OD600; in series [4] (isolate 36) it was 5.08 OD600; in series [4] (isolate 45), 9.17 OD600. Moreover, the MIC90 in series [5] (read-out: MIC90 for fluconazole, susceptible strain, synazo-1 present at 300 nM) came to 0.125 µM (≈ 0.0383 µg/mL); in series [5] (read-out: MICFlc (MIC90), isolate 26, fluconazole alone) it was 836 µM (≈ 256 µg/mL); in series [5] (read-out: MICFlc (MIC90), isolate 45, fluconazole alone), 836 µM (≈ 256 µg/mL); in series [5] (read-out: MICFlc (MIC90), strain HLY4123, fluconazole alone), 0.5 µM (≈ 0.153 µg/mL).
In general, EC50 refers to the midpoint of the concentration-response curve. Take `Cc1c(Cl)ccc2c1NC(=O)[C@@]21[C@H]2C(=O)N(c3ccccc3)C(=O)[C@H]2[C@H]2CN(C(=O)OCc3ccccc3)CCN21` (racemic) [Compound 31, (±)-benzyl (3R,3a′R,3b′S,9a′S)-6-chloro-7-methyl-1′,2,3′-trioxo-2′-phenyl-2′,3′,3a′,3b′,4′,6′,7′,9a′-octahydrospiro[indoline-3,9′-pyrrolo[3′,4′:3,4]pyrrolo[1,2-a]pyrazine]-5′(1′H)-carboxylate]: the cytotoxicity entry in series [6] is “low toxicity”. Moreover, the EC50 in series [7] was 0.3 ± 0.01 nM; in series [4] (enhancing the effect of fluconazole against some resistant strains, lowest value) it was at least 2 nM; in series [4] (read-out: Potency +Cpd 31 EC50, isolate 45, fluconazole 64 μg/mL, mean ± SD of three experiments), 16 ± 0.002 nM. The “Growth (OD600) +Cpd 31 +Fluc” value in series [4] (isolate 17) amounted to 0.76 OD600; in series [4] (isolate 23), 0.60 OD600; in series [4] (isolate 26), 0.83 OD600; in series [4] (isolate 33) it was 0.88 OD600; in series [4] (isolate 36) it was 1.07 OD600; in series [4] (isolate 45), 1.03 OD600. Also, the entries for the “MICcpd (MIC90)” value in series [5] (isolate 26), in series [5] (isolate 45) and in series [5] (strain HLY4123) were over 30 µM, over 30 µM and over 300 µM, respectively. In addition, the FICI in series [5] (isolate 26) is reported as 0.14; in series [5] (isolate 45), 0.13; in series [5] (strain HLY4123), 0.25. Also, the results for the “MICcpd(+Flc) (MIC90)” value in series [5] (isolate 26), in series [5] (isolate 45) and in series [5] (strain HLY4123) were 0.3 µM, 0.03 µM and 0.03 µM, respectively. For the same compound, the FIC index result in series [5] (with fluconazole, in all of the strains tested (susceptible and resistant)) was “below 0.5”. In addition, the “toxicity of compound alone against the strains” value in series [5] (without fluconazole, at the solubility limit) is given as “did not have measurable toxicity”.
